In ChEMBL document CHEMBL1123791, “3'-substituted 2',3'-dideoxynucleoside analogues as potential anti-HIV (HTLV-III/LAV) agents” (J Med Chem, 1987):

How the values were obtained:
MT4 [1] = test: Toxicity was determined by evaluation of cluster morphology and reclustering properties in mock infected MT-4 cells at 125 uM concentration; Range is 10-40; type: cell-based; details: human, mt4, 125 µM
In short: (§1)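 Mock-infected MT4 cells were seeded at 2.5×10^5 cells/mL with compound at 125–0.00032 µM and cultured 5 days at 37 °C. Cluster morphology was scored microscopically, then cells were dispersed by pipetting and reclustering read after 4 h. Scoring: ++ >90%, + 10–40%, − <10% toxicity.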

ATH-8 cell line [2] = test: Required dose to reduce viability of normal uninfected ATH8 cells.; type: functional; details: Homo sapiens, read-out: ID50 (the source's name)
MT4 [3] = test: Toxicity was determined by evaluation of cluster morphology and reclustering properties in mock infected MT-4 cells at 5 uM concentration; type: cell-based; details: human, mt4, 5 µM; in short: as §1
ATH-8 cell line [4] = test: Protection of ATH8 cells against the cytopathic effect of HIV.; type: functional; details: Homo sapiens, read-out: ED50 (the source's name)
MT4 [5] = test: Protection was determined by evaluation of cluster morphology and reclustering properties in […] MT-4 cells at 0.2 uM concentration; Range is 10-40; type: functional, Homo sapiens
In short: (§2)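 MT4 cells infected with HIV (300 CCID50/well) were seeded at 2.5×10^5 cells/mL with compound at 125, 5, 0.2, 0.008 or 0.00032 µM and kept 5 days at 37 °C. Clusters were scored microscopically, dispersed by pipetting, and reclustering assessed after 4 h at 37 °C. Scoring: +++ >90% protection.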

MT4 [6] = test: Toxicity was determined by evaluation of cluster morphology and reclustering properties in mock infected MT-4 cells at 0.2 uM concentration; type: cell-based; details: human, mt4, 0.2 µM
MT4 [7] = test: Protection was determined by evaluation of cluster morphology and reclustering properties in […] at 5 uM concentration; Range is 40-60; type: functional, Homo sapiens
MT4 [8] = test: Protection was determined by evaluation of cluster morphology and reclustering properties in mock infected MT-4 cells at 125 uM concentration; type: functional, Homo sapiens; details: in the assay text read “HIV infected” for “mock infected”; in short: as §2
[9] = Therapeutic index (Ratio = ID50/ED50).
MT4 [10] = test: Protection was determined by evaluation of cluster morphology and reclustering properties in […] MT-4 cells at 5 uM concentration.; type: functional, Homo sapiens; in short: as §2
MT4 [11] = test: Protection was determined by evaluation of cluster morphology and reclustering properties in […] MT-4 cells at 125 uM concentration; Range is 40-60; type: functional, Homo sapiens
MT4 [12] = test: Protection was determined by evaluation of cluster morphology and reclustering properties in […] MT-4 cells at 0.2 uM concentration; type: functional, Homo sapiens
MT4 [13] = test: Protection was determined by evaluation of cluster morphology and reclustering properties in […] at 0.008 uM concentration.; type: functional, Homo sapiens
MT4 [14] = test: Toxicity was determined by evaluation of cluster morphology and reclustering properties in mock infected MT-4 cells at 5 uM concentration; Range is 10-40; type: cell-based; details: human, mt4, 5 µM
MT4 [15] = test: Toxicity was determined by evaluation of cluster morphology and reclustering properties in mock infected MT-4 cells at 125 uM concentration; type: cell-based; details: human, mt4, 125 µM
MT4 [16] = test: Protection was determined by evaluation of cluster morphology and reclustering properties in […] MT-4 cells at 5 uM concentration; Range is 10-40; type: functional, Homo sapiens; in short: as §2
MT4 [17] = test: Toxicity was determined by evaluation of cluster morphology and reclustering properties in mock infected MT-4 cells at 0.008 uM concentration; type: cell-based; details: human, mt4, 0.008 µM; in short: as §1
MT4 [18] = test: Protection was determined by evaluation of cluster morphology and reclustering properties in […] MT-4 cells at 0.00032 uM concentration; Range is 10-40; type: functional, Homo sapiens; in short: as §2
MT4 [19] = test: Toxicity was determined by evaluation of cluster morphology and reclustering properties in mock infected MT-4 cells at 0.00032 uM concentration; type: cell-based; details: human, mt4, 0.00032 µM; in short: as §1
MT4 [20] = test: Protection was determined by evaluation of cluster morphology and reclustering properties in […] at 0.008 uM concentration; Range is 40-60; type: functional, Homo sapiens; in short: as §2
MT4 [21] = test: Protection was determined by evaluation of cluster morphology and reclustering properties in […] MT-4 cells at 0.008 uM concentration; Range is 10-40; type: functional, Homo sapiens; in short: as §2
MT4 [22] = test: Toxicity was determined by evaluation of cluster morphology and reclustering properties in mock infected MT-4 cells at 0.008 uM concentration; Range is 10-40; type: cell-based; details: human, mt4, 0.008 µM; in short: as §1

Row | SMILES | EC50 (ATH-8 cell line [4]) | IC50 (ATH-8 cell line [2]) | Toxicity (MT4 [3]) | Toxicity (MT4 [6]) | selectivity ratio [9] | Protection (MT4 [10]) | Protection (MT4 [12]) | Protection (MT4 [13]) | Toxicity (MT4 [15]) | other results
1 | Cc1cn([C@H]2C[C@H](N=[N+]=[N-])[C@@H](CO)O2)c(=O)nc1N | > 100 µM | > 100 µM | < 10% | < 10% |  |  |  |  |  | Toxicity (MT4 [1]): 10%; Protection (MT4 [5]): 10%; Protection (MT4 [7]): 40%; Protection (MT4 [8]): >90%
2 | Cc1cn([C@H]2CC[C@@H](CO)O2)c(=O)[nH]c1=O | 100 µM | > 2000 µM | < 10% | < 10% | > 20 | >90% |  | <10% | < 10% | Protection (MT4 [5]): 10%
3 | Cc1cn([C@H]2C[C@H](F)[C@@H](CO)O2)c(=O)[nH]c1=O [ALOVUDINE] | 1.4 µM | 15 µM | > 90% | > 90% | 10 |  |  |  | > 90% | Protection (MT4 [21]): 10%; Protection (MT4 [18]): 10%; Toxicity (MT4 [19]): < 10%; Toxicity (MT4 [22]): 10%
4 | Nc1ccn([C@H]2C[C@H](O)[C@@H](CO)O2)c(=O)n1 [DOXECITINE] | > 100 µM | > 100 µM |  | < 10% |  | <10% | <10% | <10% | > 90% | Toxicity (MT4 [14]): 10%
5 | Cc1cn([C@H]2C[C@H](O)[C@@H](CO)O2)c(=O)[nH]c1=O [DOXRIBTIMINE] | > 100 µM | > 100 µM | < 10% | < 10% |  | <10% | <10% |  | < 10% | Protection (MT4 [11]): 40%

Second part, led by results:

Row | EC50 (ATH-8 cell line [4]) | SMILES | IC50 (ATH-8 cell line [2]) | Toxicity (MT4 [3]) | Toxicity (MT4 [6]) | selectivity ratio [9] | Protection (MT4 [10]) | Protection (MT4 [12]) | Protection (MT4 [13]) | Toxicity (MT4 [15]) | other results
6 | 260 µM | NCC1C=CC(n2ccc(N)nc2=O)O1 (stereo unspecified) | > 500 µM | < 10% | < 10% | > 1.9 | <10% | <10% |  |  | Toxicity (MT4 [1]): 10%; Protection (MT4 [11]): 40%
7 | > 100 µM | CO[C@H]1C[C@H](n2cc(C)c(=O)[nH]c2=O)O[C@@H]1CO | 88 µM |  | < 10% | < 0.9 |  | <10% | <10% | > 90% | Toxicity (MT4 [14]): 10%; Protection (MT4 [16]): 10%
8 | 2.4 µM | Cc1cn([C@H]2C[C@H](N=[N+]=[N-])[C@@H](CO)O2)c(=O)[nH]c1=O (stereo in doubt; 1a) [ZIDOVUDINE] | 45 µM |  |  | 19 |  | >90% |  |  | Toxicity (MT4 [15]; 125 µM): > 90%; Toxicity (MT4 [17]): < 10%; Protection (MT4 [18]): 10%; Toxicity (MT4 [3]; 5 µM): > 90%; Toxicity (MT4 [19]): < 10%; Protection (MT4 [20]): 40%
